Tests used:
[1] = tested on: Rattus norvegicus; experiment: The compound was evaluated for the anticonflict behavior in male wistar rats as rate of responses (timeout) following dose of 20 mg/kg po; type: functional; design: unit: responses/min
How it was run: (§1)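 Male Wistar rats on 23-h food deprivation, water ad libitum, trained to lever-press for food on continuous reinforcement until stable. Compound or vehicle given orally in randomized sequence 60 min before testing. Responses/min were recorded in reward, timeout and conflict components. Differences from control were tested by Wilcoxon test.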

[2] = tested on: Rattus norvegicus; experiment: The compound was evaluated for the anticonflict behavior in male wistar rats as rate of responses (reward) following dose of 5.0 mg/kg po; type: functional; design: unit: responses/min; how it was run: as §1
[3] = target: Muscarinic acetylcholine receptor; experiment: Inhibition of [3H]QNB binding to muscarinic cholinergic receptor from male Olac rat brain.
[4] = tested on: Rattus norvegicus; experiment: The compound was evaluated for the anticonflict behavior in male wistar rats as rate of responses (timeout) following dose of 40 mg/kg po; type: functional; how it was run: as §1
[5] = target: D(2) dopamine receptor (Bos taurus) (UniProt P20288); experiment: Inhibition of [3H]spiperone binding to dopamine receptor D2 from calf caudate
[6] = tested on: Rattus norvegicus; experiment: Compound administered perorally was evaluated for the conditioned avoidance response in rats; type: functional
How it was run: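 Olac-Wistar rats (120-130 g) trained to cross a shuttle box on a 5-s buzzer, with mild shock if no response within 1 s after it ends. Only high-responders used. Groups of five were dosed orally in water or 0.5% carboxymethylcellulose 1 h 50 min before testing. After 10-min habituation they were tested 20 min. Blockade = shocks as % of stimuli presented.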

[7] = tested on: Rattus norvegicus; experiment: Rotarod response in rat to assess muscular incoordination (following p.o. dosing); type: functional
How it was run: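 Male Olac-Wistar rats (140-150 g), five per group, fed ad libitum, dosed orally. Tested 1 and 2 h later on a horizontal rod (2 rpm, 32 mm diameter), maximum 30 s. Mean time compared with vehicle controls by Mann-Whitney U test, significant at p < 0.05.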

[8] = tested on: Rattus norvegicus; experiment: The compound was evaluated for the anticonflict behavior in male wistar rats as rate of responses (reward) following dose of 0 mg/kg po; type: functional; design: unit: responses/min; how it was run: as §1
[9] = tested on: Rattus norvegicus; experiment: The compound was evaluated for the anticonflict behavior in male wistar rats as rate of responses (conflict) following dose of 0 mg/kg po; type: functional; design: unit: responses/min; how it was run: as §1
[10] = tested on: Rattus norvegicus; experiment: The compound was evaluated for the anticonflict behavior in male wistar rats as rate of responses (reward) following dose of 40 mg/kg po; type: functional; how it was run: as §1
[11] = tested on: Mus musculus; experiment: Compound administered perorally was evaluated for the dose below which no catalepsy was observed at any time period; type: functional
How it was run: (§2)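 CFW mice (21-23 g), three per group, dosed orally in water or 0.5% carboxymethylcellulose. Checked at 0.25, 2.5 and 5.0 h for holding one hind limb on a 2-cm rubber bung and staying on a vertical grid, judged against a control by a trained observer.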

[12] = tested on: Rattus norvegicus; experiment: The compound was evaluated for the anticonflict behavior in male wistar rats as rate of responses (conflic) following dose of 20 mg/kg po; type: functional; design: unit: responses/min; how it was run: as §1
[13] = tested on: Mus musculus; experiment: Compound administered perorally was evaluated for the hypothermia (rectal temperature) in mice; type: functional
How it was run: (§3)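 Groups of three CFW mice (21-23 g) received oral compound in water or 0.5% carboxymethylcellulose. Rectal temperature was taken at 0.25, 2.5 and 5.0 h. Mean change from the group's initial mean was summed over the three times. Hypothermia scored if the summed reduction was >4 °C.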

[14] = tested on: Rattus norvegicus; experiment: The compound was evaluated for the anticonflict behavior in male wistar rats as rate of responses (reward) following dose of 20 mg/kg po; type: functional; design: unit: responses/min; how it was run: as §1
[15] = tested on: Rattus norvegicus; experiment: The compound was evaluated for the anticonflict behavior in male wistar rats as rate of responses (timeout) following dose of 0 mg/kg po; type: functional; how it was run: as §1
[16] = tested on: Rattus norvegicus; experiment: The compound was evaluated for the anticonflict behavior in male wistar rats as rate of responses (conflict) following dose of 40 mg/kg po; type: functional; how it was run: as §1
[17] = organism: Rattus norvegicus; experiment: compound behavior in rat; type: functional; design: unit not given here
How it was run: (§4)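 Olac-Wistar rats (180-190 g), eight per group, dosed orally, front paws placed on a 1.5-cm rod 7 cm above the table. Tested at 0.5, 1, 1.5, 2, 3, 4 and 5 h, up to 20 min hold. Each animal's maximum score (0-5 by time held) was summed, giving a group maximum of 40.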

[18] = tested on: Rattus norvegicus; experiment: The compound was evaluated for the anticonflict behavior in male wistar rats as rate of responses (conflict) following dose of 5.0 mg/kg po; type: functional; design: unit: responses/min; how it was run: as §1
[19] = tested on: Rattus norvegicus; experiment: The compound was evaluated for the anticonflict behavior in male wistar rats as rate of responses (timeout) following dose of 10 mg/kg po; type: functional; design: unit: responses/min; how it was run: as §1
[20] = tested on: Rattus norvegicus; experiment: The compound was evaluated for the anticonflict behavior in male wistar rats as rate of responses (conflict) following dose of 10 mg/kg po; type: functional; design: unit: responses/min; how it was run: as §1
[21] = tested on: Rattus norvegicus; experiment: The compound was evaluated for the anticonflict behavior in male wistar rats as rate of responses (reward) following dose of 10 mg/kg po; type: functional; design: unit: responses/min; how it was run: as §1
[22] = tested on: Rattus norvegicus; experiment: The compound was evaluated for the anticonflict behavior in male wistar rats as rate of responses (timeout) following dose of 5.0 mg/kg po; type: functional; design: unit: responses/min; how it was run: as §1
[23] = organism: Rattus norvegicus; experiment: Compound behavior in rat; type: functional; design: unit not given here; how it was run: as §4
[24] = target: D(2) dopamine receptor (Bos taurus) (UniProt P20288); experiment: Inhibition of [3H]spiperone binding to Dopamine receptor D2 from calf caudate
[25] = target: Muscarinic acetylcholine receptor; experiment: Compound was evaluated for the inhibition of [3H]QNB binding to Muscarinic acetylcholine receptor from male Olac rat brain.
[26] = tested on: Mus musculus; experiment: Compound administered perorally was evaluated for the hypothermia (rectal temperature ) in mice; type: functional; how it was run: as §3
[27] = tested on: Mus musculus; experiment: Dose below which no catalepsy was observed at any time period (following p.o. dosing); type: functional; how it was run: as §2
[28] = tested on: Rattus norvegicus; experiment: The compound was evaluated for the anticonflict behavior in male wistar rats as rate of responses (timeout) following dose of 2.5 mg/kg po; type: functional; how it was run: as §1
[29] = tested on: Rattus norvegicus; experiment: The compound was evaluated for the anticonflict behavior in male wistar rats as rate of responses (conflict) following dose of 2.5 mg/kg po; type: functional; how it was run: as §1
[30] = tested on: Rattus norvegicus; experiment: The compound was evaluated for the anticonflict behavior in male wistar rats as rate of responses (reward) following dose of 2.5 mg/kg po; type: functional; how it was run: as §1
[31] = tested on: Rattus norvegicus; experiment: Compound administered perorally was evaluated for the conditioned avoidance response in rats

Row | Compound | Activity [1] | Activity [2] | ED [6] | ED [7] | Activity [8] | Activity [9] | Activity [12] | EDmin [13] | Activity [14] | Activity [15] | Activity [18] | Activity [19] | Activity [20] | Activity [21] | Activity [22] | Activity [23] | IC50 [24] | IC50 [25] | EDmin [26] | EDmin [27] | other results
1 | CN1CCN(C2=Nc3cc(F)ccc3Nc3nn(C)cc32)CC1 | 15.4 | 45.1 | 100 mg/kg | >20 mg/kg | 47.3 | 3 | 6.9 | 1.6 mg/kg | 45.9 | 5.4 | 3.9 | 7.4 | 9.6 | 42.1 | 5.7 |  |  |  |  |  | IC50 [3]: 150 µM; Activity [4]: 15.4; IC50 [5]: 2.6 µM; Activity [10]: 48.3; EDmin [11]: 50 mg/kg; Activity [16]: 10.1; Activity [17]: >100
2 | CC(C)n1cc2c(n1)Nc1ccc(F)cc1N=C2N1CCN(C)CC1 |  |  | 25 mg/kg | 40 mg/kg |  |  |  |  |  |  |  |  |  |  |  | >50 | 1.1 µM | 7.2 µM | 50 mg/kg | 200 mg/kg | 
3 | CN1CCN(C2=Nc3ccccc3Nc3nn(C)cc32)CC1 |  |  | >50 mg/kg | >50 mg/kg |  |  |  |  |  |  |  |  |  |  |  | 50 | 6.3 µM | 38 µM | 50 mg/kg | 200 mg/kg | 
4 | CCCn1cc2c(n1)Nc1ccc(F)cc1N=C2N1CCN(C)CC1 |  |  | 40 mg/kg | 50 mg/kg |  |  |  |  |  |  |  |  |  |  |  | >50 | 0.18 µM | 16 µM | 25 mg/kg | 200 mg/kg | 
5 | CN1CCN(C2=Nc3ccccc3Nc3c2cnn3C)CC1 |  |  | >50 mg/kg | >50 mg/kg |  |  |  |  |  |  |  |  |  |  |  | >50 | 1500 µM | > 100 µM | >400 mg/kg | >400 mg/kg | 
6 | CN1CCN(C2=Nc3cc(Cl)ccc3Nc3nn(C)cc32)CC1 | 9.6 | 27.5 | 10 mg/kg | >10 mg/kg | 24.9 | 1.1 | 7.8 | 0.8 mg/kg | 5.4 | 2.1 | 6 | 6.5 | 8.1 | 26.3 | 7.9 |  |  |  |  | 12.5 mg/kg | IC50 [3]: 8.9 µM; Activity [4]: 4.6; Activity [28]: 9.3; IC50 [5]: 0.68 µM; Activity [10]: 14.1; Activity [29]: 5.6; Activity [30]: 24.9; Activity [16]: 4.8; Activity [17]: >25
7 | CN1CCN(C2=Nc3cc(Br)ccc3Nc3nn(C)cc32)CC1 | 4.4 | 22.1 | >5 mg/kg | >10 mg/kg | 18.7 | 0.5 | 4.1 | 12.5 mg/kg | 14.1 | 2 | 2.6 | 8 | 5 | 23 | 6 |  | 0.68 µM | > 10 µM |  | 25 mg/kg | Activity [28]: 2.1; Activity [29]: 2.2; Activity [30]: 21.9
8 | CN1CCN(C2=Nc3cc(F)ccc3Nc3c2cnn3C)CC1 |  |  |  | >50 mg/kg |  |  |  |  |  |  |  |  |  |  |  |  |  |  | 100 mg/kg | >200 mg/kg | ED [31]: >50 mg/kg
9 | CNC1=Nc2ccc(Cl)cc2C(c2ccccc2)=[N+]([O-])C1 [CHLORDIAZEPOXIDE] | 3.7 | 70.8 |  |  | 70.2 | 0.6 | 3.3 |  | 54.3 | 1.4 | 1.9 | 3.4 | 4.2 | 68.8 | 2.2 |  |  |  |  |  | 
10 | CN1CCN(C2=Nc3cc(Cl)ccc3Nc3ccccc32)CC1 [CLOZAPINE] |  |  | 30 mg/kg | 40 mg/kg |  |  |  |  |  |  |  |  |  |  |  | 80 |  |  | 50 mg/kg | 100 mg/kg | 
